According to ChEMBL document CHEMBL2413013, “Triplex-forming ability of oligonucleotides containing 1-aryl-1,2,3-triazole nucleobases linked via a two atom-length spacer” (Bioorg Med Chem, 2013):

How the values were obtained:
[1] = Binding affinity to hairpin double stranded DNA AT base pair in sodium cacodylate buffer at pH 6.8 assessed as triplex-forming ability measuring melting temperature after by UV melting experiment
Procedure, shortened: (§1)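 TFO and hairpin dsDNA target, each strand at 1.89 μM final, in 10 mM sodium cacodylate (pH 6.8) with 100 mM KCl and 50 mM MgCl₂. Annealed in boiling water, then cooled slowly to 5 °C. Melting was followed at 260 nm from 5 to 90 °C at 0.5 °C/min. Tm was taken by the two-point average method, mean of three independent runs.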

[2] = Binding affinity to hairpin double stranded DNA GC base pair in sodium cacodylate buffer at pH 6.8 assessed as triplex-forming ability measuring melting temperature after by UV melting experiment; procedure, shortened: as §1
[3] = Binding affinity to hairpin double stranded DNA CG base pair in sodium cacodylate buffer at pH 6.8 assessed as triplex-forming ability measuring melting temperature after by UV melting experiment; procedure, shortened: as §1
[4] = Binding affinity to hairpin double stranded DNA TA base pair in sodium cacodylate buffer at pH 6.8 assessed as triplex-forming ability measuring melting temperature after by UV melting experiment; procedure, shortened: as §1

Structure (SMILES) | Tm [1] [°C] | Tm [2] [°C] | Tm [3] [°C] | Tm [4] [°C]
CC1=CN([C@H]2C[C@H](O[PH](OCCC#N)(OC(C)[C@H]3O[C@@H](n4ccc(N)nc4=O)C[C@@H]3O[PH](OCCC#N)(OC[C@H]3O[C@@H](n4cc(C)c(=O)[nH]c4=O)C[C@@H]3O[PH](OCCC#N)(OC(C)[C@H]3O[C@@H](n4ccc(N)nc4=O)C[C@@H]3O[PH](OCCC#N)(OC[C@H]3O[C@@H](n4cc(C)c(=O)[nH]c4=O)C[C@@H]3O)N(C(C)C)C(C)C)N(C(C)C)C(C)C)N(C(C)C)C(C)C)N(C(C)C)C(C)C)[C@@H](CO[PH](OCCC#N)(O[C@H]3C[C@H](n4ccc(N)nc4=O)O[C@@H]3C(C)O[PH](OCCC#N)(O[C@H]3C[C@H](n4cc(C)c(=O)[nH]c4=O)O[C@@H]3COP(=O)(O)O[C@H]3C[C@H](OCc4cn(-c5ccccc5)nn4)O[C@@H]3CO[PH](OCCC#N)(O[C@H]3C[C@H](n4cc(C)c(=O)[nH]c4=O)O[C@@H]3CO[PH](OCCC#N)(O[C@H]3C[C@H](n4ccc(N)nc4=O)O[C@@H]3C(C)O[PH](OCCC#N)(O[C@H]3C[C@H](n4cc(C)c(=O)[nH]c4=O)O[C@@H]3CO[PH](OCCC#N)(O[C@H]3C[C@H](n4cc(C)c(=O)[nH]c4=O)O[C@@H]3CO[PH](OCCC#N)(O[C@H]3C[C@H](n4cc(C)c(=O)[nH]c4=O)O[C@@H]3CO[PH](OCCC#N)(O[C@H]3C[C@H](n4cc(C)c(=O)[nH]c4=O)O[C@@H]3CO[PH](OCCC#N)(O[C@H]3C[C@H](n4cc(C)c(=O)[nH]c4=O)O[C@@H]3CO)N(C(C)C)C(C)C)N(C(C)C)C(C)C)N(C(C)C)C(C)C)N(C(C)C)C(C)C)N(C(C)C)C(C)C)N(C(C)C)C(C)C)N(C(C)C)C(C)C)N(C(C)C)C(C)C)N(C(C)C)C(C)C)O2)[C@@H](O)NC1=O (stereo not given in full) | 20 | 22 | 22 | 20
Cc1cn([C@H]2C[C@H](O[PH](OCCC#N)(OC[C@H]3O[C@@H](n4cc(C)c(=O)[nH]c4=O)C[C@@H]3O[PH](OCCC#N)(OC[C@H]3O[C@@H](n4cc(C)c(=O)[nH]c4=O)C[C@@H]3O[PH](OCCC#N)(OC[C@H]3O[C@@H](n4cc(C)c(=O)[nH]c4=O)C[C@@H]3O[PH](OCCC#N)(OC[C@H]3O[C@@H](n4cc(C)c(=O)[nH]c4=O)C[C@@H]3O[PH](OCCC#N)(OC(C)[C@H]3O[C@@H](n4ccc(N)nc4=O)C[C@@H]3O[PH](OCCC#N)(OC[C@H]3O[C@@H](n4cc(C)c(=O)[nH]c4=O)C[C@@H]3O[PH](OCCC#N)(OC[C@H]3O[C@@H](OCc4cn(-c5cccc(CO)c5)nn4)C[C@@H]3OP(=O)(O)OC[C@H]3O[C@@H](n4cc(C)c(=O)[nH]c4=O)C[C@@H]3O[PH](OCCC#N)(OC(C)[C@H]3O[C@@H](n4ccc(N)nc4=O)C[C@@H]3O[PH](OCCC#N)(OC[C@H]3O[C@@H](n4cc(C)c(=O)[nH]c4=O)C[C@@H]3O[PH](OCCC#N)(OC(C)[C@H]3O[C@@H](n4ccc(N)nc4=O)C[C@@H]3O[PH](OCCC#N)(OC[C@H]3O[C@@H](n4cc(C)c(=O)[nH]c4=O)C[C@@H]3O[PH](OCCC#N)(OC(C)[C@H]3O[C@@H](n4ccc(N)nc4=O)C[C@@H]3O[PH](OCCC#N)(OC[C@H]3O[C@@H](n4cc(C)c(=O)[nH]c4=O)C[C@@H]3O)N(C(C)C)C(C)C)N(C(C)C)C(C)C)N(C(C)C)C(C)C)N(C(C)C)C(C)C)N(C(C)C)C(C)C)N(C(C)C)C(C)C)N(C(C)C)C(C)C)N(C(C)C)C(C)C)N(C(C)C)C(C)C)N(C(C)C)C(C)C)N(C(C)C)C(C)C)N(C(C)C)C(C)C)N(C(C)C)C(C)C)[C@@H](CO)O2)c(=O)[nH]c1=O (stereo not given in full) | 23 | 23 | 25 | 22

Other lines, results leading:

Tm [1] [°C] | Tm [2] [°C] | Tm [3] [°C] | Tm [4] [°C] | Structure (SMILES)
21 | 21 | 26 | 27 | CC(=O)N1CCCc2ccc(-n3cc(CC[C@H]4C[C@H](OP(=O)(O)OC[C@H]5O[C@@H](n6cc(C)c(=O)[nH]c6=O)C[C@@H]5O[PH](OCCC#N)(OC(C)[C@H]5O[C@@H](n6ccc(N)nc6=O)C[C@@H]5O[PH](OCCC#N)(OC[C@H]5O[C@@H](n6cc(C)c(=O)[nH]c6=O)C[C@@H]5O[PH](OCCC#N)(OC(C)[C@H]5O[C@@H](n6ccc(N)nc6=O)C[C@@H]5O[PH](OCCC#N)(OC[C@H]5O[C@@H](n6cc(C)c(=O)[nH]c6=O)C[C@@H]5O[PH](OCCC#N)(OC(C)[C@H]5O[C@@H](n6ccc(N)nc6=O)C[C@@H]5O[PH](OCCC#N)(OC[C@H]5O[C@@H](n6cc(C)c(=O)[nH]c6=O)C[C@@H]5O)N(C(C)C)C(C)C)N(C(C)C)C(C)C)N(C(C)C)C(C)C)N(C(C)C)C(C)C)N(C(C)C)C(C)C)N(C(C)C)C(C)C)[C@@H](CO[PH](OCCC#N)(O[C@H]5C[C@H](n6cc(C)c(=O)[nH]c6=O)O[C@@H]5CO[PH](OCCC#N)(O[C@H]5C[C@H](n6ccc(N)nc6=O)O[C@@H]5C(C)O[PH](OCCC#N)(O[C@H]5C[C@H](n6cc(C)c(=O)[nH]c6=O)O[C@@H]5CO[PH](OCCC#N)(O[C@H]5C[C@H](n6cc(C)c(=O)[nH]c6=O)O[C@@H]5CO[PH](OCCC#N)(O[C@H]5C[C@H](n6cc(C)c(=O)[nH]c6=O)O[C@@H]5CO[PH](OCCC#N)(O[C@H]5C[C@H](n6cc(C)c(=O)[nH]c6=O)O[C@@H]5CO[PH](OCCC#N)(O[C@H]5C[C@H](n6cc(C)c(=O)[nH]c6=O)O[C@@H]5CO)N(C(C)C)C(C)C)N(C(C)C)C(C)C)N(C(C)C)C(C)C)N(C(C)C)C(C)C)N(C(C)C)C(C)C)N(C(C)C)C(C)C)N(C(C)C)C(C)C)O4)nn3)cc21 (stereo not given in full)
21 | 23 | 25 | 23 | Cc1cn([C@H]2C[C@H](O[PH](OCCC#N)(OC[C@H]3O[C@@H](n4cc(C)c(=O)[nH]c4=O)C[C@@H]3O[PH](OCCC#N)(OC[C@H]3O[C@@H](n4cc(C)c(=O)[nH]c4=O)C[C@@H]3O[PH](OCCC#N)(OC[C@H]3O[C@@H](n4cc(C)c(=O)[nH]c4=O)C[C@@H]3O[PH](OCCC#N)(OC[C@H]3O[C@@H](n4cc(C)c(=O)[nH]c4=O)C[C@@H]3O[PH](OCCC#N)(OC(C)[C@H]3O[C@@H](n4ccc(N)nc4=O)C[C@@H]3O[PH](OCCC#N)(OC[C@H]3O[C@@H](n4cc(C)c(=O)[nH]c4=O)C[C@@H]3O[PH](OCCC#N)(OC[C@H]3O[C@@H](OCc4cn(-c5cccc(NC(N)=O)c5)nn4)C[C@@H]3OP(=O)(O)OC[C@H]3O[C@@H](n4cc(C)c(=O)[nH]c4=O)C[C@@H]3O[PH](OCCC#N)(OC(C)[C@H]3O[C@@H](n4ccc(N)nc4=O)C[C@@H]3O[PH](OCCC#N)(OC[C@H]3O[C@@H](n4cc(C)c(=O)[nH]c4=O)C[C@@H]3O[PH](OCCC#N)(OC(C)[C@H]3O[C@@H](n4ccc(N)nc4=O)C[C@@H]3O[PH](OCCC#N)(OC[C@H]3O[C@@H](n4cc(C)c(=O)[nH]c4=O)C[C@@H]3O[PH](OCCC#N)(OC(C)[C@H]3O[C@@H](n4ccc(N)nc4=O)C[C@@H]3O[PH](OCCC#N)(OC[C@H]3O[C@@H](n4cc(C)c(=O)[nH]c4=O)C[C@@H]3O)N(C(C)C)C(C)C)N(C(C)C)C(C)C)N(C(C)C)C(C)C)N(C(C)C)C(C)C)N(C(C)C)C(C)C)N(C(C)C)C(C)C)N(C(C)C)C(C)C)N(C(C)C)C(C)C)N(C(C)C)C(C)C)N(C(C)C)C(C)C)N(C(C)C)C(C)C)N(C(C)C)C(C)C)N(C(C)C)C(C)C)[C@@H](CO)O2)c(=O)[nH]c1=O (stereo not given in full)
21 | 21 | 22 | 22 | Cc1cn([C@H]2C[C@H](O[PH](OCCC#N)(OC[C@H]3O[C@@H](n4cc(C)c(=O)[nH]c4=O)C[C@@H]3O[PH](OCCC#N)(OC[C@H]3O[C@@H](n4cc(C)c(=O)[nH]c4=O)C[C@@H]3O[PH](OCCC#N)(OC[C@H]3O[C@@H](n4cc(C)c(=O)[nH]c4=O)C[C@@H]3O[PH](OCCC#N)(OC[C@H]3O[C@@H](n4cc(C)c(=O)[nH]c4=O)C[C@@H]3O[PH](OCCC#N)(OC(C)[C@H]3O[C@@H](n4ccc(N)nc4=O)C[C@@H]3O[PH](OCCC#N)(OC[C@H]3O[C@@H](n4cc(C)c(=O)[nH]c4=O)C[C@@H]3O[PH](OCCC#N)(OC[C@H]3O[C@@H](CCc4cn(-c5cccc(O)c5)nn4)C[C@@H]3OP(=O)(O)OC[C@H]3O[C@@H](n4cc(C)c(=O)[nH]c4=O)C[C@@H]3O[PH](OCCC#N)(OC(C)[C@H]3O[C@@H](n4ccc(N)nc4=O)C[C@@H]3O[PH](OCCC#N)(OC[C@H]3O[C@@H](n4cc(C)c(=O)[nH]c4=O)C[C@@H]3O[PH](OCCC#N)(OC(C)[C@H]3O[C@@H](n4ccc(N)nc4=O)C[C@@H]3O[PH](OCCC#N)(OC[C@H]3O[C@@H](n4cc(C)c(=O)[nH]c4=O)C[C@@H]3O[PH](OCCC#N)(OC(C)[C@H]3O[C@@H](n4ccc(N)nc4=O)C[C@@H]3O[PH](OCCC#N)(OC[C@H]3O[C@@H](n4cc(C)c(=O)[nH]c4=O)C[C@@H]3O)N(C(C)C)C(C)C)N(C(C)C)C(C)C)N(C(C)C)C(C)C)N(C(C)C)C(C)C)N(C(C)C)C(C)C)N(C(C)C)C(C)C)N(C(C)C)C(C)C)N(C(C)C)C(C)C)N(C(C)C)C(C)C)N(C(C)C)C(C)C)N(C(C)C)C(C)C)N(C(C)C)C(C)C)N(C(C)C)C(C)C)[C@@H](CO)O2)c(=O)[nH]c1=O (stereo not given in full)
